Here are results for 3 compounds from ChEMBL document CHEMBL3774376, “Synthesis, and anticonvulsant activity of new amides derived from 3-methyl- or 3-ethyl-3-methyl-2,5-dioxo-pyrrolidin-1-yl-acetic acids” (Bioorg Med Chem, 2016).

Usually ED50 stands for the dose that gives a 50% effect, or the effect in half of the subjects. Usually TD50 stands for the dose at which the toxic effect under study appears in half of the subjects. Broadly, the inhibition is the relative decrease from the control value, in per cent.

Data set [1] concerns Mus musculus. Briefly: Anticonvulsant activity in CD1 albino mouse assessed as protection against maximal electroshock-induced seizures at 300 mg/kg, ip after 4 hrs. The class given is functional, organism-based.
The subject of data set [2] is Mus musculus. Briefly: Anticonvulsant activity in ip dosed CD1 albino mouse assessed as protection against 32 mA-current- for 3 secs induced seizure by 6Hz psychomotor seizure test. The class given is functional. In outline:
(§1)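 6-Hz corneal stimulation at 32 mA (6 Hz, 3 s) in male CD-1 mice dosed ip. Groups of six received several doses until at least three points fell between 10 and 90% protection. […] PI = TD50/ED50 (rotarod).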

For data set [3], the system named is Mus musculus. The data set can be described thus: Anticonvulsant activity in CD1 albino mouse assessed as protection against subcutaneous pentylenetetrazole-induced seizures at 100 to 300 mg/kg, ip after 0.5 hrs. The note with it: CD1, 0.5 h, read-out: MED. The class given is functional. Summed up:
(§2)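 Male CD-1 mice (16-26 g), compounds ip in 0.5% methylcellulose/water at 30, 100 or 300 mg/kg, 3-4 per group. At 0.5 or 4 h, pentylenetetrazole 85 mg/kg was injected sc. Protection was absence of clonic convulsions (at least 5 s) over a 30 min observation. Minimum active dose recorded.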

Data set [4] concerns Mus musculus. Briefly: Anticonvulsant activity in ip dosed CD1 albino mouse assessed as time to peak effect by 6Hz psychomotor seizure test. The class given is functional. In outline:
as §1

Data set [5] can be described thus: Neurotoxicity in ip dosed CD1 albino mouse assessed as acute motor impairment by rotarod test. The class given is toxicity, organism-based. The note with it: in vivo. In outline: (§3)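 Quantitation in male CD-1 mice dosed ip at the previously estimated time of peak effect. Seizures were induced by MES or by sc pentylenetetrazole 85 mg/kg; rotarod at 10 rpm assessed motor impairment. Groups of six, at least three doses giving 10-90% effect.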
For orientation: Falling from the rotarod earlier than controls is read as motor impairment.

The test system of data set [6] is Mus musculus. The data set can be described thus: Anticonvulsant activity in CD1 albino mouse assessed as protection against subcutaneous pentylenetetrazole-induced seizures at 300 mg/kg, ip after 4 hrs. The class given is functional, organism-based. In outline:
as §2

The subject of data set [7] is Mus musculus. The data set can be described thus: Anticonvulsant activity in CD1 albino mouse assessed as protection against maximal electroshock-induced seizures at 100 to 300 mg/kg, ip after 0.5 hrs. The note with it: read-out: MED. The class given is functional. A general note: In the maximal electroshock model the usual endpoint is tonic extension of the hind limbs.

Data set [8] has as its system Mus musculus. The data set can be described thus: Anticonvulsant activity in CD1 mouse assessed as protection against 32 mA-current- for 3 secs induced seizure at 100 mg/kg, ip after 0.25 hrs by 6Hz psychomotor seizure test. The class given is functional. Summed up: (§4)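 Male CD-1 mice given 100 mg/kg ip in 0.5% methylcellulose, four per time point. Corneal stimulation at 32 mA, 0.2 ms monopolar rectangular pulses at 6 Hz for 3 s, from a constant-current device. A mouse was protected if it resumed normal exploratory behavior within 10 s. Reported as number protected over number tested.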

Data set [9] is filed under the species Mus musculus. Briefly: Protection index, ratio of TD50 for CD1 albino mouse to ED50 for protection against 32 mA-current- for 3 secs induced seizure in CD1 albino mouse by 6Hz psychomotor seizure test. Summed up: as §1
In data set [10] the test system is Mus musculus. Briefly: Neurotoxicity in CD1 albino mouse assessed as acute motor impairment at 300 mg/kg, ip after 4 hrs by rotarod test. The note with it: in vivo. The class given is toxicity, organism-based. In outline:
(§5)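 Male CD-1 mice given 30, 100 or 300 mg/kg ip in 0.5% methylcellulose, tested at 0.5 and 4 h. Motor impairment was scored as failure to keep balance for at least 1 min on a rod rotating at 10 rpm. Minimum dose causing impairment reported.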

Data set [11] deals with Mus musculus. The data set can be described thus: Anticonvulsant activity in CD1 mouse assessed as protection against 32 mA-current- for 3 secs induced seizure at 100 mg/kg, ip after 2 hrs by 6Hz psychomotor seizure test. The class given is functional, organism-based. In outline:
as §4

In data set [12] the test system is Mus musculus. The data set can be described thus: Neurotoxicity in CD1 albino mouse assessed as acute motor impairment at 100 to 300 mg/kg, ip after 0.5 hrs by rotarod test. The note with it: in vivo. The class given is toxicity, organism-based. In outline: as §5
The subject of data set [13] is Mus musculus. The data set can be described thus: Anticonvulsant activity in CD1 albino mouse assessed as protection against maximal electroshock-induced seizures at 100 to 300 mg/kg, ip after 4 hrs. The class given is functional. The note with it: read-out: MED.
The species named for another data set is Rattus norvegicus. The data set can be described thus: Displacement of [3H]BTX from voltage-sensitive Na+ channel site 2 in rat cerebral cortex synaptoneurosomes at 100 uM after 60 mins by liquid scintillation spectroscopic analysis. The class given is tissue-based. Summed up:
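Cerebral cortex synaptoneurosomes from rat, tested at 100 µM for inhibition of specific [3H]BTX binding to the voltage-sensitive Na+ channel site 2. Reported as % inhibition of control specific binding; run commercially.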
Background: Displacement assays read how much labelled ligand stays bound in the presence of the test substance.

Data set [14] concerns Mus musculus. Briefly: Antinociceptive activity in CD1 albino mouse assessed as reduction of formalin-induced licking response in inflammatory phase at 82.74 mg/kg, ip preincubated for 30 mins measured after 20 to 25 mins. The class given is functional. Details: scale not given: the % may be the effect or the level left.
The test system of data set [15] is Mus musculus. Briefly: Protection index, ratio of TD50 for CD1 albino mouse to ED50 for protection against subcutaneous pentylenetetrazole-induced seizures in CD1 albino mouse. Summed up:
as §3

The subject of data set [16] is Mus musculus. The data set can be described thus: Neurotoxicity in CD1 albino mouse assessed as acute motor impairment at 300 mg/kg, ip measured after 0.5 hrs by rotarod test. The class given is toxicity, organism-based. The note with it: in vivo. Summed up: as §5
Data set [17] deals with Mus musculus. The data set can be described thus: Antinociceptive activity in CD1 albino mouse assessed as reduction of formalin-induced licking response in inflammatory phase at 82.74 mg/kg, ip preincubated for 30 mins measured after 25 to 30 mins. The class given is functional. Details: scale not given: the % may be the effect or the level left.
Data set [18] concerns Mus musculus. The data set can be described thus: Antinociceptive activity in CD1 albino mouse assessed as reduction of formalin-induced licking response in inflammatory phase at 82.74 mg/kg, ip preincubated for 30 mins measured after 15 to 20 mins. The class given is functional. Details: scale not given: the % may be the effect or the level left.
Data set [19] relates to Mus musculus. The data set can be described thus: Anticonvulsant activity in ip dosed CD1 albino mouse assessed as time to peak effect. The class given is functional. Summed up:
as §3

Data set [20] has as its system Mus musculus. The data set can be described thus: Anticonvulsant activity in ip dosed CD1 albino mouse assessed as protection against subcutaneous pentylenetetrazole-induced seizures. The class given is functional. Summed up: as §3
Data set [21] relates to Mus musculus. Briefly: Anticonvulsant activity in ip dosed CD1 albino mouse assessed as protection against maximal electroshock-induced seizures. The class given is functional.
Data set [22] has as its system Mus musculus. The data set can be described thus: Antinociceptive activity in CD1 albino mouse assessed as reduction of formalin-induced licking response in neurogenic phase at 82.74 mg/kg, ip preincubated for 30 mins measured after 5 mins. The class given is functional. Details: scale not given: the % may be the effect or the level left.
For data set [23], the species on record is Mus musculus. The data set can be described thus: Protection index, ratio of TD50 for CD1 albino mouse to ED50 for protection against maximal electroshock-induced seizures in CD1 albino mouse. In outline:
as §3

Data set [24] concerns Mus musculus. Briefly: Local anesthetic activity in CD1 albino mouse assessed prolongation of time reaction at 2 % concentration after 20 secs by tail immersion test relative to vehicle control. The class given is functional. In outline:
(§6)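 Compound at 1 or 2% in 0.5% methylcellulose, injected sc (0.2 ml) about 1 cm from the tail root of male CD-1 mice. After 15 min, the distal 3 cm of the tail was immersed in 50 ± 0.5 °C water and withdrawal time measured, cut off at 20 s. n=8; mean ± SEM; % prolongation relative to vehicle.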

The subject of data set [25] is Mus musculus. Briefly: Local anesthetic activity in CD1 albino mouse assessed prolongation of time reaction at 1 % concentration after 20 secs by tail immersion test relative to vehicle control. The class given is functional. Summed up: as §6
The subject of data set [26] is Mus musculus. Briefly: Anticonvulsant activity in CD1 albino mouse assessed as protection against subcutaneous pentylenetetrazole-induced seizures at 300 mg/kg, ip after 0.5 hrs. The class given is functional, organism-based. In outline: as §2
The test system of data set [27] is Mus musculus. Briefly: Neurotoxicity in CD1 albino mouse assessed as acute motor impairment at 100 to 300 mg/kg, ip after 4 hrs by rotarod test. The note with it: in vivo. The class given is toxicity, organism-based. In outline:
as §5

Calls of active or inactive are those of the source. No cut-off for these calls is given here.

`CC1CC(=O)N(CC(=O)N2CCN(c3ccccc3Cl)CC2)C1=O` (configuration not stated): the outcome in the data set with Mus musculus [1], in the data set on Mus musculus [6] and in the data set on Mus musculus [11] was inactive. For the same compound, the 50% effective dose (ED50) with Mus musculus [2] worked out at 152 mg/kg. For the same compound, the minimal effective dose with Mus musculus [3] and in the data set on Mus musculus [7] was 300 mg/kg in each case. The Time in the data set on Mus musculus [4] worked out at 0.25 h. The TD50 in data set [5] was more than 500 mg/kg. The Activity is reported as 100% with Mus musculus [8] and “Non-toxic” in the data set on Mus musculus [10]. In addition, in the data set filed under Mus musculus [9], the “Ratio TD50/ED50” value is reported as more than 3.29. For the same compound, the MTC in the data set on Mus musculus [12] was 300 mg/kg.
With `CC1CC(=O)N(CC(=O)N2CCN(c3cccc(Cl)c3)CC2)C1=O` (configuration not stated), the results for the minimal effective dose in the data set on Mus musculus [13], in the data set with Mus musculus [3] and in the data set with Mus musculus [7] were 300 mg/kg, 100 mg/kg and 100 mg/kg, respectively. Also, in the data set filed under Rattus norvegicus, the inhibition amounted to 28.5%. Besides, the Activity is 100% in the data set with Mus musculus [14]; “Non-toxic” with Mus musculus [16]; 96% in the data set on Mus musculus [17]; 98% with Mus musculus [18]; “Non-toxic” in the data set on Mus musculus [10]; 67% with Mus musculus [22]. Besides, in the data set on Mus musculus [24], the Activity is 17%. Besides, the figures for the “Ratio TD50/ED50” value with Mus musculus [15] and in the data set filed under Mus musculus [23] were 8 and 3.91, respectively. In [5], the TD50 came to 323 mg/kg. Further, the Time in the data set on Mus musculus [19] came out at 1 h. The result with Mus musculus [6] was inactive. Further, the ED50 was 40.3 mg/kg with Mus musculus [20] and 82.7 mg/kg in the data set with Mus musculus [21].
Take `O=C1NC(=O)C(c2ccccc2)(c2ccccc2)N1` [PHENYTOIN]: the minimal effective dose with Mus musculus [13] and in the data set on Mus musculus [7] was 30 mg/kg in each case. Moreover, the inhibition in the data set filed under Rattus norvegicus amounted to 53.9%. Also, the Activity in the data set on Mus musculus [25] is given as 18%; with Mus musculus [24] it was 84%. Also, the outcome in the data set with Mus musculus [26] and with Mus musculus [6] was inactive. Moreover, the TD50 in data set [5] is 56.9 mg/kg. The MTC in the data set on Mus musculus [27] and with Mus musculus [12] was 100 mg/kg each time. Besides, the Time in the data set with Mus musculus [19] is 1 h. Moreover, in the data set filed under Mus musculus [23], the “Ratio TD50/ED50” value was found to be 8.56.
